Hits are enriched below; roughly 12% of the tested compounds scored in any of these assays.
CHOP inhibitor: blocks CHOP induction under ER stress | CHO-K1 CHOP-promoter luciferase, tunicamycin-induced, 15-18 h | inhibition, % at 10 µM | 3.8% of 220,000 active;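 active means compounds that reduced the stress-induced luciferase reporter signal by more than about 70% of percent inhibition, limit read from the data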
MT stabilize HCS: microtubule stabilization, imaging screen; HeLa tubulin immunostaining HCS, 24 h; share of cells brighter than vehicle mean+2SD; % tubulin-high responders, % at 10 µM; 0.83% of 200,000 active;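 active means plate Z-score above 3 for both tubulin-high and condensed-nucleus cell shares, with cell loss under 80%, at 10 µM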;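 further: anti alpha tubulin signal scored within the nucleus-defined area of each cell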
Autophagy HCS: alters autophagy in cells. MEF GFP-LC3 puncta imaging; test concentration mostly 10 µM. calls only at 10 µM (by protocol). 0.98% of 190,000 active;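 active means percentage of spot-positive cells more than 3 SD above its plate mean, without a fluorescence outlier flag or 80% toxicity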
Lmaj promast: Leishmania major promastigote growth inhibition; Leishmania major promastigotes, resazurin fluorescence viability; AID 1063; inhibition, % at 10 µM; 9% of 200,000 active; in the data active means inhibition above about 50%;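 further: promastigotes grown with compound for 44 hours at 28 °C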
b-catenin transl: alters nuclear translocation of beta-catenin in HeLa cells; immunofluorescence imaging; nuclear translocation activity, % at 5 µM; 0.3% of 190,000 active;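 active means nuclear translocation activity above 50% at 5 µM, with a well cell count of 50 or more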;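 further: per-cell ratio of nuclear to cytoplasmic median beta-catenin stain intensity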
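Test system: human HeLa cells, endogenous beta-catenin. Times: 24 h compound exposure, 37°C. Measured by: beta-catenin immunofluorescence imaging with DAPI.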
Dynein transport: dynein cargo transport inhibition; 3617.4 mouse cells, GR-EGFP nuclear translocation imaging; test concentration mostly 20 µM; stimulated with dexamethasone, 1 µM; hits give low values; z-score, hits read low; 0.47% of 220,000 active;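 active means plate z-score of nuclear minus cytoplasmic receptor signal below a set negative limit, without overly bright fluorescence or cell loss, cut at about -3.5 in these data, passing the limit was not always enough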;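 further: z-score of nuclear minus cytoplasmic ring GR-EGFP intensity difference per well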
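Also added – dexamethasone, 1.0 µM final · Buffer or medium – tet-free, stripped-serum medium · Schedule – induction 48 h, compound 1 h, agonist 30 min · Detection – formaldehyde fixation, Hoechst nuclear stain, 10x automated fluorescence imaging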
A number is an active result; - = inactive; . = no result shown; + = active, no number.

SMILES | CHOP inhibitor | MT stabilize HCS | Autophagy HCS | Lmaj promast | b-catenin transl | Dynein transport
CC(C)c1c(O)cc(-c2ccncc2)n(-c2ccc(Cl)cc2)c1=O | - | - | - | 54.4 | - | -
Cc1cc(C)c2nc(NNC(=O)c3ccc(S(=O)(=O)N4CC(C)CC(C)C4)cc3)sc2c1 (centres undefined) | - | - | - | 98.8 | - | -
CCN1CCc2nc(NC(=O)CC(c3ccccc3)c3ccccc3)sc2C1 | - | - | - | 56 | - | -
COCC(=O)OC/C(O)=C(\C#N)c1nc2ccccc2[nH]1 | - | . | . | . | - | -
COC(=O)c1ccc(CN2CCN(C3CCCC3)C(CCO)C2)cc1 (centres undefined) | - | - | - | 55.7 | - | -
Cc1cc(C)nc(/N=C(\N)N(Cc2ccccc2)Cc2ccccc2)n1 | - | - | - | 89.9 | - | -
O=C(OCC(=O)N1CCc2ccccc21)c1cccc(S(=O)(=O)N2CCCc3ccccc32)c1 | - | - | - | 98 | - | -
O=C1CCCC/C1=C/NCc1ccc(F)cc1 | - | - | - | - | - | -
COc1ccc(NC(=O)c2cc(C)nc3ccccc23)cc1S(=O)(=O)Nc1ccccc1Cl | - | - | - | - | - | -
Cc1nn(-c2ccccc2)c2c1P(=O)(O)/C(=C1\N(C)c3ccccc3C1(C)C)C=N2 | - | - | - | - | - | -
CSc1nc2ccsc2c(=O)n1-c1ccccn1 | - | - | - | - | - | -
Cc1cccc(NC(=O)c2nc[nH]c2C(=O)Nc2cccc(C)c2)c1 | 86.8 | - | - | - | . | -
O=c1c2c(nc(NCCO)n1CC1CCCCC1)-c1ccccc1CC21CCCC1 | - | - | - | 90.6 | . | -
N=C1C(c2nc(-c3ccc(Cl)cc3)cs2)=C(O)CN1CCCN1CCOCC1 | - | - | - | - | - | -
c1ccc(CCn2nnnc2C(c2cccs2)N2CCN(Cc3ccc4c(c3)OCO4)CC2)cc1 (centres undefined) | - | - | - | 80 | - | -
Cc1ccc(N2CCN(C(=O)c3ccccc3F)CC2)c(C)c1 | 93 | - | . | - | - | -
N#CC1=C(N)Oc2ccc3ccccc3c2C1c1cccnc1 (centres undefined) | - | 16 | - | 88 | - | -
COC(=O)c1ccccc1S(=O)(=O)N(CCCN1CCOCC1)Cc1cccs1 | - | - | - | - | - | -
COc1nc(SC)nc(Cl)c1Cc1ccc(OC(C)C)cc1 | - | - | - | 66 | - | -
Cc1cc(S(=O)(=O)N2CCN(c3c(C)cccc3C)CC2)ccc1F | - | - | - | - | . | -
CCOC(=O)N1CCN(c2ncnc3c2[nH]c2ccc(F)cc23)CC1 | 71 | - | - | - | - | -
COc1ccc2[nH]c(=O)c(CN(Cc3ccco3)C(c3nnnn3Cc3ccccc3)C(C)C)cc2c1 (centres undefined) | - | - | - | - | . | -
CCn1c(C(=O)N2CCCC(C(=O)NCCCc3ccccc3)C2)cc2sccc21 (centres undefined) | - | - | - | 99 | - | -
Cc1cc(NC(=O)c2ccc(Cl)cc2)c(C)cc1O | - | - | - | - | - | -
CCn1nnnc1SCC(=O)Nc1nc2ccc(OC)cc2s1 | - | - | - | 86 | - | -
SMILES | CHOP inhibitor | MT stabilize HCS | Autophagy HCS | Lmaj promast | b-catenin transl | Dynein transport
O=C(Cn1cnc2ccccc2c1=O)NNC(=O)c1ccccc1 | - | . | . | . | - | -
COc1cccc(Sc2ccccc2/C=N/NC(N)=O)c1 | - | 15 | - | - | - | -
COc1cc(C(C[N+](=O)[O-])c2c(N)n(C)c(=O)n(C)c2=O)ccc1O (centres undefined) | - | - | - | 73 | - | -
O=C(c1ccc(Cl)cc1)N1CCC(c2nc(-c3cccs3)no2)CC1 | - | - | - | 87.0 | - | -
COC(=O)C1=C(C)NC2=C(C(=O)CCC2)C1c1cn(Cc2ccc(Cl)cc2Cl)nc1-c1ccccc1 (centres undefined) | - | - | - | 56.8 | - | -
CCOC(=O)c1cnc2ccc(OCC)cc2c1N1CCN(c2ccccc2)CC1 | - | - | - | - | - | -
CN(C)CCNC(=O)c1ccc(CS(=O)(=O)c2ccc(Br)cc2)o1 | . | - | - | 77 | . | -
O=C(C1CCCCC1)N1CCN(c2ccnc3cc(Cl)ccc23)CC1 | - | . | . | . | - | -
Nc1nnc(SCc2nnc(-c3ccccc3)o2)s1 | - | - | - | - | - | -
CCCn1c2c(c(O)c(C(=O)Nc3ccccc3)c1=O)CCCC2 | - | - | - | - | - | -
CC(=O)N1CCc2cc(S(=O)(=O)NC(CC(C)C)C(=O)Nc3cc(C)ccn3)ccc21 (centres undefined) | - | - | - | - | - | -
Cc1oc2cc3oc(=O)c4c(c3cc2c1C)CCC4 | - | - | - | - | - | -
CC(=O)NC1=NN(C(C)=O)C(C)(c2ccccc2)S1 (centres undefined) | - | - | - | - | - | -
CCCCC(=O)NC(c1ccco1)c1c(O)ccc2ccccc12 (centres undefined) | - | - | - | 67 | - | -
O=C(N1CCOCC1)N1CCC(c2nc(-c3ccc(S(=O)(=O)N4CCOCC4)cc3)no2)CC1 | - | - | - | - | - | -
CC(C)(C)n1[nH]c2c3c(ccc2c1=O)C(=O)c1ccccc1C3=O | - | - | - | 95 | - | -
COc1ccc(Oc2nc(C)cc(C)c2C#N)cc1 | - | - | - | - | - | -
Oc1cc(NCc2cccnc2)ccc1-c1nc2ccccc2o1 | - | - | + | 99 | - | -
CCCCCc1nc2c(=O)n(C)c3ccccc3c2o1 | - | - | - | - | - | -
C=CCNC(=S)N/N=C/c1cccc([N+](=O)[O-])c1 | - | - | - | - | - | -
Cc1nn(C)c(Sc2ccccc2N)c1[N+](=O)[O-] | - | - | - | - | - | -
CCOC(=O)C1=C(C)NC(=S)N(C(C)=O)C1c1ccc(Cl)cc1 (centres undefined) | - | - | - | - | - | -
Oc1ccc(N=Nc2ccc3c(c2)OCCO3)c2cccnc12 | - | - | - | 100 | - | -
CN(CC(=O)Nc1nc2ccccc2s1)S(=O)(=O)c1ccc(Cl)cc1 | 84 | - | - | 88 | . | -
CCc1ccc(C2NC(=S)NC3=C2C(=O)N(c2ccccc2OC)C(c2ccc(CC)cc2)N3)cc1 (centres undefined) | - | - | - | - | - | -
O=C(COC(=O)c1cccc(S(=O)(=O)N2CCc3ccccc32)c1)Nc1ncc(Cl)cc1Cl | - | - | - | 60 | - | -
CCOC(=O)c1[nH]ncc1CN1CCCC(C(=O)c2ccc(C(C)(C)C)cc2)C1 (centres undefined) | - | - | - | 73.8 | - | -
O=C1c2[nH]nc(-c3ccccc3O)c2C(c2ccccc2)N1Cc1ccco1 (centres undefined) | - | - | - | 78 | - | -
COc1ccc2c(c1)Cc1sc(NC(=O)c3cccs3)nc1-2 | 74 | - | - | - | - | -
